Measured values published in ChEMBL document CHEMBL1122366, “Potential antiatherosclerotic agents. 3. Substituted benzoic and non benzoic acid analogues of cetaben” (1983).

Assays:
Rattus norvegicus [1] = assay: In vivo sterol lowering activity when dosed as 0.01 % of the diet; assay type: functional
How it was run: (§1)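 Normal rats were dosed in the diet. Serum sterol and triglyceride levels were measured and expressed as the mean percent of control values. Significance versus control was reported at p < 0.05, 0.01 and 0.001.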

[2] = molecular target: T1, Sterol O-acyltransferase 1 (Rattus norvegicus) (UniProt O70536); assay: In vitro inhibition of acyl coenzyme A:cholesterol acyltransferase; design: concentration or dose not given beside the values; conditions: concentration not given here
T1 sequence (whole entry): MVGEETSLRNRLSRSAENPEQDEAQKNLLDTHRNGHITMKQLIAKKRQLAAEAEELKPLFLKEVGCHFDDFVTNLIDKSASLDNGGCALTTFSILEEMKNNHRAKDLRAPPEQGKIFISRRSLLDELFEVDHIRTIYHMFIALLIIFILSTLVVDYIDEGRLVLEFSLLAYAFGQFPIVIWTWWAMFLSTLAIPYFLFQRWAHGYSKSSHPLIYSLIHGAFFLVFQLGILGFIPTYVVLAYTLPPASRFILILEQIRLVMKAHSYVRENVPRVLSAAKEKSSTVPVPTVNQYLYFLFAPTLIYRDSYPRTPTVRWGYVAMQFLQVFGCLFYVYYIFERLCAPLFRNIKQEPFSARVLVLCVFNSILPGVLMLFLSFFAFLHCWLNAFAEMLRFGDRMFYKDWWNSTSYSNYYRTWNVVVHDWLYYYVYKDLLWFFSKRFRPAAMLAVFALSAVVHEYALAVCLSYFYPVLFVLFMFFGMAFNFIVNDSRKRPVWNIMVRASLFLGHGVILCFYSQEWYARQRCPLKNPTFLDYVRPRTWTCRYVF
How it was run: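 Enzyme fatty acyl-CoA:cholesterol acyltransferase (ACAT), assayed in vitro at a single drug concentration of 5.2 μg/mL. The value is the mean percent inhibition of enzyme activity.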

Rattus norvegicus [3] = assay: In vivo sterol lowering activity at dose of 0.10 % of the diet; assay type: functional; how it was run: as §1
Rattus norvegicus [4] = assay: In vivo triglyceride lowering activity dosed at 0.10 % of the diet.; assay type: functional; how it was run: as §1
Rattus norvegicus [5] = assay: In vivo triglyceride lowering activity when dosed at 0.03 % of the diet; assay type: functional; how it was run: as §1
Rattus norvegicus [6] = assay: In vivo sterol lowering activity when dosed as 0.03 % of the diet; assay type: functional; how it was run: as §1
Rattus norvegicus [7] = assay: In vivo triglyceride lowering activity when dosed as 0.01 % of the diet; assay type: functional; how it was run: as §1

Row | inhibition [2] | Structure (SMILES) | serum sterol level, % of control (Rattus norvegicus [1]) | serum sterol level, percent of control (Rattus norvegicus [3]) | serum triglyceride, percent of control (Rattus norvegicus [4]) | serum triglyceride level, percent of control (Rattus norvegicus [5]) | serum sterol level, percent of control (Rattus norvegicus [6]) | serum triglyceride level, percent of control (Rattus norvegicus [7]) | Diet (Rattus norvegicus [5])
1 | 63% | CCCCCCCCCCCCCCCCNc1ccc(C(=O)[O-])c(C(=O)[O-])c1.[Na+].[Na+] | 100% | 101% | <67% | 85% | 105% | 110% | 
2 | 0% | CCCCCCCCCCCCCCCCNc1ccc(C(=O)Oc2ccc(Cl)cc2)cc1 | 94% | 91% | 83% | 85% | <86% | 91% | 
3 | < 43% | CCCCCCCCCCCCCCCCNc1ccc(C(=O)CC(=O)C(=O)OC)cc1 | 92% | 85% | 81% | 77% | 96% | 101% | 
4 | < 37% | CCCCCCCCCCCCCCCCNC1CCC(C(=O)OC)CC1 (stereo not given) | 99% | <71% | <63% | 88% | 92% | 78% | 
5 | < 22% | CCCCCCCCCCCCCCCCNc1ccc(C(=O)CC#N)cc1 | 107% | 115% | 130% | 140% | 104% | 132% | 
6 | < 45% | CCCCCCCCCCCCCCCCNc1ccc(C(=O)O)cn1 | 102% | 90% | 94% | 88% | <84% | 121% | 
7 | 12% | CCCCCCCCCCCCCCCCNc1ccc(C(=O)Nc2ccc(C(=O)O)cc2)cc1 | 95% | 100% | 103% | 121% | <87% | 85% | 
8 | 0% | CCCCCCCCCCCCCCCCNc1ccc(C(=O)C(C)(C)C(=O)OCC)cc1 | 94% | 90% | 101% | <65% | 103% | 101% | 

The next lines start with the molecule.

Row | Structure (SMILES) | inhibition [2] | serum sterol level, % of control (Rattus norvegicus [1]) | serum sterol level, percent of control (Rattus norvegicus [3]) | serum triglyceride, percent of control (Rattus norvegicus [4]) | serum triglyceride level, percent of control (Rattus norvegicus [5]) | serum sterol level, percent of control (Rattus norvegicus [6]) | serum triglyceride level, percent of control (Rattus norvegicus [7]) | Diet (Rattus norvegicus [5])
9 | CCCCCCCCCCCCCCCCNc1ccc(C(=O)OCC(O)COC(=O)c2cccnc2)cc1 (stereo not given) | 0% | 103% | 84% | <63% | 83% | 108% | 93% | 
10 | CCCCCCCCCCCCCCCCNc1ccc(C(=O)Oc2ccccc2)cc1 | 0% | 89% | <84% | <76% | 76% | 85% | 105% | 
11 | CCCCCCCCCCCCCCCCNC1CCC(C(=O)O)CC1 (stereo not given) | < 48% | 97% | <75% | 71% | 79% | <86% | 75% | 
12 | CCCCCCCCCCCCCCCCNc1cc(C(=O)[O-])c(C(=O)[O-])c(C(=O)[O-])c1.[Na+].[Na+].[Na+] | < 24% | 100% | 97% | 93% | <68% | 100% | 82% | 
13 | CCCCCCCCCCCCCCCCNc1ccc(C=O)cc1 | < 30% | 91% | <85% | <53% | <64% | 92% | <66% | 
14 | CCCCCCCCCCCCCCCCNc1ccc(C(=O)SCC(O)CO)cc1 (stereo not given) | 3% | 93% | <82% | <64% | 83% | 92% | 106% | 
15 | CCCCCCCCCCCCCCCCNc1csc(C(=O)O)c1 | 70% | 98% | 98% | 79% | 103% | 101% | 112% | 
16 | CCCCCCCCCCCCCCCCNc1ccc(C(=O)OC2COC(c3ccccc3)OC2)cc1 (stereo not given) | 0% | 95% | 99% | 78% |  | 91% | 103% | 68%
17 | CCCCCCCCCCCCCCCCNc1ccc(C(=O)C(C(=O)OCC)C(=O)OCC)cc1 | 9% | 100% | <87% | <59% | <66% | 96% | <68% | 
18 | CCCCCCCCCCCCCCCCNc1ccc(C(=O)NS(=O)(=O)c2ccccc2)cc1 | < 22% | 88% | <67% | <36% | <55% | <84% | 86% | 
19 | CCCCCCCCCCCCCCCCNc1ccc(C(=O)OCC(=O)OCC)cc1 | 15% | <80% | <66% | 72% | 76% | <81% | 92% | 
20 | CCCCCCCCCCCCCCCCNc1ccc(C(=O)SCCO)cc1 | 1% | <87% | <84% | <59% | 74% | <86% | 70% | 
